Laboratory results taken from ChEMBL document CHEMBL1126653, “Structure-function studies of amphiphilic antibacterial peptides” (1993).
≈ marks a conversion by molar mass, not a printed value. Peptide text beside a SMILES is read from it.

Tests used:
Pseudomonas aeruginosa [1] = experiment: Compound tested for the antimicrobial activity against Pseudomonas aeruginosa strain ATCC 25916; format: functional
In short: (§1)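 Microbroth dilution in Tryptic Soy Broth; inoculum 5×10^5 CFU/mL; plates incubated at 37 °C for 18-20 h; value reported as minimal inhibitory concentration (µg/mL).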

[2] = Hemolytic activity towards human erythrocytes is evaluated for magainin 2 at peptide concentration of 25 ug/mL; format: functional
In short: (§2)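 Washed human erythrocytes from healthy volunteers (3 mL packed cells, PBS pH 7.4 washes, diluted to 20 mL) exposed to peptide in PBS at 25-200 µg/mL, 30 min at 37 °C; supernatant absorbance at 576 nm after centrifugation; 0.1% Triton X-100 taken as 100% hemolysis; duplicates.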

Staphylococcus aureus [3] = experiment: Compound tested for the activity against Staphylococcus aureus strain 8; format: functional; in short: as §1
Pseudomonas aeruginosa [4] = experiment: Compound tested for the antimicrobial activity against Pseudomonas aeruginosa strain 3; format: functional; in short: as §1
Pseudomonas aeruginosa [5] = experiment: Compound tested for the antimicrobial activity against Pseudomonas aeruginosa strain 9; format: functional; in short: as §1
Staphylococcus aureus [6] = experiment: Compound tested for the activity against Staphylococcus aureus strain 10; format: functional; in short: as §1
Staphylococcus aureus [7] = experiment: Compound tested for the activity against Staphylococcus aureus strain 5; format: functional; in short: as §1
[8] = test system: Acinetobacter calcoaceticus subsp. anitratus; experiment: Compound tested for the antimicrobial activity against Acinetobacter anitratus; format: functional, aeinetobacter anitrotap
In short: (§3)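 MIC by microbroth dilution in Tryptic Soy Broth; inoculum 5×10^5 CFU/mL; plates incubated 18-20 h at 37 °C; assay pH approximately 7.4.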

Pseudomonas aeruginosa [9] = experiment: Compound tested for the antimicrobial activity against Pseudomonas aeruginosa strain 7; format: functional; in short: as §1
Staphylococcus aureus [10] = experiment: Compound tested for the activity against Staphylococcus aureus strain 1; format: functional; in short: as §1
Enterobacter cloacae [11] = experiment: Compound tested for the antimicrobial activity against Enterobacter cloacae; format: functional; in short: as §1
Staphylococcus aureus [12] = experiment: Compound tested for the activity against Staphylococcus aureus strain 2; format: functional; in short: as §1
Staphylococcus aureus [13] = experiment: Compound tested for the activity against Staphylococcus aureus strain 9; format: functional; in short: as §1
Klebsiella pneumoniae = experiment: Compound tested for the antimicrobial activity against Klebsiella pneumoniae; format: functional; in short: as §3
Pseudomonas aeruginosa [14] = experiment: Compound tested for the antimicrobial activity against Pseudomonas aeruginosa strain 2; format: functional; in short: as §1
[15] = Hemolytic activity towards human erythrocytes is evaluated for magainin 2 at peptide concentration of 200 µg/mL; format: functional; in short: as §2
Pseudomonas aeruginosa [16] = experiment: Compound tested for the antimicrobial activity against Pseudomonas aeruginosa strain 11; format: functional; in short: as §1
Staphylococcus aureus [17] = experiment: Compound tested for in vitro susceptibility against ATCC strain 29213 of Staphylococcus aureus; format: functional; in short: as §1
Staphylococcus aureus [18] = experiment: Compound tested for the activity against Staphylococcus aureus strain 11; format: functional; in short: as §1
Pseudomonas aeruginosa [19] = experiment: Compound tested for the antimicrobial activity against Pseudomonas aeruginosa strain 8; format: functional; in short: as §1
Pseudomonas aeruginosa [20] = experiment: Compound tested for the antimicrobial activity against Pseudomonas aeruginosa strain 10; format: functional; in short: as §1
Staphylococcus aureus [21] = experiment: Compound tested for the activity against Staphylococcus aureus strain 4; format: functional; in short: as §1
Pseudomonas aeruginosa [22] = experiment: Compound tested for the antimicrobial activity against Pseudomonas aeruginosa strain 6; format: functional; in short: as §1
[23] = test system: Salmonella enterica subsp. enterica serovar Anatum; experiment: Compound tested for the antimicrobial activity against S. a natum; format: functional, salmoneila onotum; in short: as §1
Staphylococcus aureus [24] = experiment: Compound tested for the activity against Staphylococcus aureus strain 3; format: functional; in short: as §1
Pseudomonas aeruginosa [25] = experiment: Compound tested for the antimicrobial activity against Pseudomonas aeruginosa strain 4; format: functional; in short: as §1
Pseudomonas aeruginosa [26] = experiment: Compound tested for the antimicrobial activity against Pseudomonas aeruginosa strain 5; format: functional; in short: as §1
[27] = Hemolytic activity towards human erythrocytes is evaluated for magainin 2 at peptide concentration of 50 µg/mL; format: functional; in short: as §2
[28] = Hemolytic activity towards human erythrocytes is evaluated for magainin 2 at peptide concentration of 100 µg/mL; format: functional; in short: as §2
Shigella flexneri = experiment: Compound tested for the antimicrobial activity against Shigella flexneri; format: functional; in short: as §3
Pseudomonas aeruginosa [29] = experiment: Compound tested for the antimicrobial activity against Pseudomonas aeruginosa strain 1; format: functional; in short: as §1
Staphylococcus aureus [30] = experiment: Compound tested for the activity against Staphylococcus aureus strain ATCC 28953; format: functional; in short: as §1
Staphylococcus aureus [31] = experiment: Compound tested for the activity against Staphylococcus aureus strain 6; format: functional; in short: as §1
Staphylococcus aureus [32] = experiment: Compound tested for the activity against Staphylococcus aureus strain 7; format: functional; in short: as §1
Escherichia coli = experiment: Compound tested for in vitro susceptibility against ATCC strain 25922 of Escherichia coli; format: functional; settings: ATCC25922; in short: as §1
Pseudomonas aeruginosa [33] = experiment: Compound tested for in vitro susceptibility against ATCC strain 27853 of Pseudomonas aeruginosa; format: functional; settings: ATCC 27853; in short: as §1
Proteus mirabilis = experiment: Compound tested for the antimicrobial activity against Proteus mirabilis; format: functional; in short: as §1
Enterobacter cloacae [34] = experiment: Compound tested for the antimicrobial activity against Enterobacter cloacae ROS; format: functional; in short: as §3

CC(C)C[C@H](NC(=O)[C@H](CCCCN)NC(=O)[C@H](CC(C)C)NC(=O)[C@H](Cc1c[nH]c2ccccc12)NC(=O)[C@H](CCCCN)NC(=O)[C@H](CCCCN)NC(=O)[C@H](C)NC(=O)[C@H](Cc1c[nH]c2ccccc12)NC(=O)[C@H](CCCCN)NC(=O)[C@H](CCCCN)NC(=O)[C@H](Cc1c[nH]c2ccccc12)NC(=O)[C@H](CC(C)C)NC(=O)[C@@H](N)CCCCN)C(=O)N[C@@H](Cc1c[nH]c2ccccc12)C(=O)N[C@@H](CCCCN)C(=O)N[C@@H](C)C(=O)N[C@@H](Cc1c[nH]c2ccccc12)C(=O)O (H-KLWKKWAKKWLKLWKAW-OH)
MIC (Pseudomonas aeruginosa [1]): 3.12 µg/mL (≈ 1.34 µM) | Hemolysis [2]: 10% | MIC (Staphylococcus aureus [3]): 25 µg/mL (≈ 10.7 µM) | MIC (Pseudomonas aeruginosa [4]): 12.5 µg/mL (≈ 5.37 µM) | MIC (Pseudomonas aeruginosa [5]): > 100 µg/mL | MIC (Staphylococcus aureus [6]): 25 µg/mL (≈ 10.7 µM) | MIC (Staphylococcus aureus [7]): 12.5 µg/mL (≈ 5.37 µM) | MIC [8]: 3.12 µg/mL (≈ 1.34 µM) | MIC (Pseudomonas aeruginosa [9]): 12.5 µg/mL (≈ 5.37 µM) | MIC (Staphylococcus aureus [10]): 12.5 µg/mL (≈ 5.37 µM) | MIC (Enterobacter cloacae [11]): < 0.39 µg/mL | MIC (Staphylococcus aureus [12]): 6.25 µg/mL (≈ 2.68 µM) | MIC (Staphylococcus aureus [13]): 25 µg/mL (≈ 10.7 µM) | MIC (Klebsiella pneumoniae): 12.5 µg/mL (≈ 5.37 µM) | MIC (Pseudomonas aeruginosa [14]): 3.12 µg/mL (≈ 1.34 µM) | Hemolysis [15]: 55% | MIC (Pseudomonas aeruginosa [16]): > 100 µg/mL | MIC (Staphylococcus aureus [17]): 50 µg/mL (≈ 21.5 µM) | MIC (Staphylococcus aureus [18]): 25 µg/mL (≈ 10.7 µM) | MIC (Pseudomonas aeruginosa [19]): 12.5 µg/mL (≈ 5.37 µM) | MIC (Pseudomonas aeruginosa [20]): 25 µg/mL (≈ 10.7 µM) | MIC (Staphylococcus aureus [21]): 12.5 µg/mL (≈ 5.37 µM) | MIC (Pseudomonas aeruginosa [22]): > 100 µg/mL | MIC [23]: 12.5 µg/mL (≈ 5.37 µM) | MIC (Staphylococcus aureus [24]): 25 µg/mL (≈ 10.7 µM) | MIC (Pseudomonas aeruginosa [25]): 12.5 µg/mL (≈ 5.37 µM) | MIC (Pseudomonas aeruginosa [26]): 12.5 µg/mL (≈ 5.37 µM) | Hemolysis [27]: 18% | Hemolysis [28]: 31% | MIC (Shigella flexneri): 3.12 µg/mL (≈ 1.34 µM) | MIC (Pseudomonas aeruginosa [29]): 6.25 µg/mL (≈ 2.68 µM) | MIC (Staphylococcus aureus [30]): 25 µg/mL (≈ 10.7 µM) | MIC (Staphylococcus aureus [31]): 12.5 µg/mL (≈ 5.37 µM) | MIC (Staphylococcus aureus [32]): 25 µg/mL (≈ 10.7 µM) | MIC (Escherichia coli): 6.25 µg/mL (≈ 2.68 µM) | MIC (Pseudomonas aeruginosa [33]): 3.12 µg/mL (≈ 1.34 µM) | MIC (Proteus mirabilis): > 100 µg/mL | MIC (Enterobacter cloacae [34]): 25 µg/mL (≈ 10.7 µM)

NCCCC[C@H](NC(=O)[C@H](CCCCN)NC(=O)[C@H](Cc1c[nH]c2ccccc12)NC(=O)[C@H](Cc1c[nH]c2ccccc12)NC(=O)[C@H](CCCCN)NC(=O)[C@H](Cc1c[nH]c2ccccc12)NC(=O)[C@H](Cc1c[nH]c2ccccc12)NC(=O)[C@H](CCCCN)NC(=O)[C@@H](N)CCCCN)C(=O)N[C@@H](Cc1c[nH]c2ccccc12)C(=O)O (H-KKWWKWWKKW-OH)
MIC (Staphylococcus aureus [17]): 12.5 µg/mL (≈ 7.86 µM) | MIC (Escherichia coli): 50 µg/mL (≈ 31.4 µM) | MIC (Pseudomonas aeruginosa [33]): 50 µg/mL (≈ 31.4 µM)

CC(C)C[C@H](NC(=O)[C@H](CCCCN)NC(=O)[C@H](CCCCN)NC(=O)[C@H](CC(C)C)NC(=O)[C@H](CC(C)C)NC(=O)[C@H](CCCCN)NC(=O)[C@H](CC(C)C)NC(=O)[C@H](CC(C)C)NC(=O)[C@H](CCCCN)NC(=O)[C@@H](N)CCCCN)C(=O)O (H-KKLLKLLKKL-OH)
MIC (Staphylococcus aureus [17]): > 200 µg/mL | MIC (Escherichia coli): > 200 µg/mL | MIC (Pseudomonas aeruginosa [33]): > 200 µg/mL

CC(C)C[C@H](NC(=O)[C@H](CCCCN)NC(=O)[C@H](CC(C)C)NC(=O)[C@H](Cc1ccccc1)NC(=O)[C@H](CCCCN)NC(=O)[C@H](CCCCN)NC(=O)[C@H](C)NC(=O)[C@H](Cc1ccccc1)NC(=O)[C@H](CCCCN)NC(=O)[C@H](CCCCN)NC(=O)[C@H](Cc1ccccc1)NC(=O)[C@H](CC(C)C)NC(=O)[C@@H](N)CCCCN)C(=O)N[C@@H](Cc1ccccc1)C(=O)N[C@@H](CCCCN)C(=O)N[C@@H](C)C(=O)N[C@@H](Cc1c[nH]c2ccccc12)C(=O)O (H-KLFKKFAKKFLKLFKAW-OH)
MIC (Pseudomonas aeruginosa [1]): 3.12 µg/mL (≈ 1.44 µM) | Hemolysis [2]: 5% | MIC (Staphylococcus aureus [3]): 25 µg/mL (≈ 11.5 µM) | MIC (Pseudomonas aeruginosa [4]): 6.25 µg/mL (≈ 2.88 µM) | MIC (Pseudomonas aeruginosa [5]): > 100 µg/mL | MIC (Staphylococcus aureus [6]): 25 µg/mL (≈ 11.5 µM) | MIC (Staphylococcus aureus [7]): 50 µg/mL (≈ 23 µM) | MIC [8]: 6.25 µg/mL (≈ 2.88 µM) | MIC (Pseudomonas aeruginosa [9]): 6.25 µg/mL (≈ 2.88 µM) | MIC (Staphylococcus aureus [10]): 3.12 µg/mL (≈ 1.44 µM) | MIC (Enterobacter cloacae [11]): 6.25 µg/mL (≈ 2.88 µM) | MIC (Staphylococcus aureus [12]): 25 µg/mL (≈ 11.5 µM) | MIC (Staphylococcus aureus [13]): 50 µg/mL (≈ 23 µM) | MIC (Klebsiella pneumoniae): 12.5 µg/mL (≈ 5.76 µM) | MIC (Pseudomonas aeruginosa [14]): 12.5 µg/mL (≈ 5.76 µM) | Hemolysis [15]: 40% | MIC (Pseudomonas aeruginosa [16]): 25 µg/mL (≈ 11.5 µM) | MIC (Staphylococcus aureus [18]): 25 µg/mL (≈ 11.5 µM) | MIC (Pseudomonas aeruginosa [19]): 12.5 µg/mL (≈ 5.76 µM) | MIC (Pseudomonas aeruginosa [20]): 50 µg/mL (≈ 23 µM) | MIC (Staphylococcus aureus [21]): 25 µg/mL (≈ 11.5 µM) | MIC (Pseudomonas aeruginosa [22]): 25 µg/mL (≈ 11.5 µM) | MIC [23]: 12.5 µg/mL (≈ 5.76 µM) | MIC (Staphylococcus aureus [24]): 25 µg/mL (≈ 11.5 µM) | MIC (Pseudomonas aeruginosa [25]): 12.5 µg/mL (≈ 5.76 µM) | MIC (Pseudomonas aeruginosa [26]): 12.5 µg/mL (≈ 5.76 µM) | Hemolysis [27]: 15% | Hemolysis [28]: 26% | MIC (Shigella flexneri): 3.12 µg/mL (≈ 1.44 µM) | MIC (Pseudomonas aeruginosa [29]): 6.25 µg/mL (≈ 2.88 µM) | MIC (Staphylococcus aureus [30]): 25 µg/mL (≈ 11.5 µM) | MIC (Staphylococcus aureus [31]): 25 µg/mL (≈ 11.5 µM) | MIC (Staphylococcus aureus [32]): 25 µg/mL (≈ 11.5 µM) | MIC (Escherichia coli): 6.25 µg/mL (≈ 2.88 µM) | MIC (Pseudomonas aeruginosa [33]): 12.5 µg/mL (≈ 5.76 µM) | MIC (Proteus mirabilis): > 100 µg/mL | MIC (Enterobacter cloacae [34]): 12.5 µg/mL (≈ 5.76 µM)
